Measured values from ChEMBL document CHEMBL1130209, “A novel series of 2,5-substituted tryptamine derivatives as vascular 5HT1B/1D receptor antagonists” (J Med Chem, 1997).
Activity calls are given as the source filed them. No cut-off for these calls is given here.

Tests used:
Assay type in all cases: tissue-based
Conditions in all cases: Oryctolagus cuniculus, target entry is the homologue from another species
[1] = target: 5-hydroxytryptamine receptor 1B (Homo sapiens) (UniProt P28222); assay: Dissociation equilibrium constant against the vascular 5-hydroxytryptamine 1B like receptor in the rabbit saphenous vein
Chain of 5-hydroxytryptamine receptor 1B (Homo sapiens) (P28222 whole entry): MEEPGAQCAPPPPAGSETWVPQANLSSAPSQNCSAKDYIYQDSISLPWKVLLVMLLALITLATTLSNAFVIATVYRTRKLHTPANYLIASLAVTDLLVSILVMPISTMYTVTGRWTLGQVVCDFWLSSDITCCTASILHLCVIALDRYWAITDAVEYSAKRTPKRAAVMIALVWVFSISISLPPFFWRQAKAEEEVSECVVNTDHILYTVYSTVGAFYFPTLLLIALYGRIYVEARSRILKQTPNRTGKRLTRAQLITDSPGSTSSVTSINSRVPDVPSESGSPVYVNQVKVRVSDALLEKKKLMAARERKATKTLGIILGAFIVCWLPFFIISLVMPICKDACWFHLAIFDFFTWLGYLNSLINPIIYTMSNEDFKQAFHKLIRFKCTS
Method in brief: (§1)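 Saphenous vein rings (4–5 mm) from male New Zealand white rabbits, killed with pentobarbitone 80 mg/kg iv and exsanguination, mounted on tungsten wires. Phenoxybenzamine 0.3 μM for 30 min, washed out, 1 μM 5HT viability check. Cumulative 5HT curve, then after 60 min recovery a test compound curve. Non-agonists tested as 5HT antagonists, giving apparent pKB.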

[2] = target: 5-hydroxytryptamine receptor 2A (Homo sapiens) (UniProt P28223); assay: Dissociation equilibrium constant against the vascular 5-hydroxytryptamine 2A receptor in the rabbit […] aorta
Chain of 5-hydroxytryptamine receptor 2A (Homo sapiens) (P28223 whole entry): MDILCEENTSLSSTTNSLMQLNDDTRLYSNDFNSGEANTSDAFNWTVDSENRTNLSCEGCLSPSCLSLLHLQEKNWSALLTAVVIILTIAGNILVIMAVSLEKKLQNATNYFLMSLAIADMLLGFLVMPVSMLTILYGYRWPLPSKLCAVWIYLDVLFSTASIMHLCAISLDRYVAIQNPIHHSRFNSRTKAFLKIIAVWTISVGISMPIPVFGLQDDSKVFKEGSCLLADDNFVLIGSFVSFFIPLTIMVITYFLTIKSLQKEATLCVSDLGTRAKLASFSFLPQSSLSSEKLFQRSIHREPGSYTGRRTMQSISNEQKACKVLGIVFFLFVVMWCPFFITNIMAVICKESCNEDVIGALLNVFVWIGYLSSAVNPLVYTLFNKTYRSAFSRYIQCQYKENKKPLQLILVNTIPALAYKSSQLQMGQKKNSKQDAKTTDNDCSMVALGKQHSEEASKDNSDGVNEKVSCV

[3] = target: 5-hydroxytryptamine receptor 1B (Homo sapiens) (UniProt P28222); assay: The dissociation equilibrium constant (pKB=-log KB) of compound was determined against the vascular 5-hydroxytryptamine 1B like receptor in the rabbit saphenous vein(RbSV); NS=non surmountable; method in brief: as §1

CCOC(=O)c1[nH]c2ccc(CCN3C(=O)CNC3=O)cc2c1-c1ccncc1 was tested. Which pKB [1] did it give?
The pKB was 5.29.

And the pKB [2]?
The pKB was less than 5.

With COC(=O)c1[nH]c2ccc(CCN3C(=O)c4ccccc4C3=O)cc2c1CCN(C)C as the compound, how does the pKB [1] read?
Its pKB is 7.39.

And the pKB [2]?
The pKB was 5.66.

Which results are given for CCOC(=O)c1[nH]c2ccc(CCC3COC(=O)N3)cc2c1CCN(C)C (stereo unspecified)?
pKB [1]: 7.21; pKB [2]: 6.76

With CCOC(=O)c1[nH]c2ccc(CCN3C(=O)CNC3=O)cc2c1C1CCN(C)CC1 as the compound, how does the pKB [1] read?
Its pKB is less than 5.

And the pKB [2]?
Its pKB is less than 5.

With CCOC(=O)c1[nH]c2ccc(CCN3C(=O)CSC3=O)cc2c1CCN(C)C as the compound, how does the pKB [1] read?
Its pKB is 7.72.

And the pKB [2]?
Its pKB is 7.56.

For CCOC(=O)c1[nH]c2ccc(CC3COC(=O)N3)cc2c1CCN(C)C (stereo unspecified), which pKB [1] is on record?
Its pKB is 6.12.

And the pKB [2]?
The pKB was 5.66.

For CCOC(=O)c1[nH]c2ccc(CCN3CCCC3=O)cc2c1CCN(C)C, which pKB [1] is on record?
Its pKB is 6.1.

What about the pKB [2] of the same compound?
Its pKB is 5.5.

What does the source list for CCOC(=O)c1[nH]c2ccc(CCN3C(=O)NC(C)(C)C3=O)cc2c1CCN(C)C?
pKB [1]: 7.34; pKB [2]: 5.23

What does the source list for COC(=O)c1[nH]c2ccc(CCN3C(=O)NC(C)(C)C3=O)cc2c1CCN(C)C?
pKB [1]: 6.88; pKB [2]: 5.02

What does the source list for CC(C)OC(=O)c1[nH]c2ccc(CCN3C(=O)CNC3=O)cc2c1CCN(C)C?
pKB [1]: 6.85; pKB [2]: 6.57

Which results are given for CC(C)OC(=O)c1[nH]c2ccc(CCN3C(=O)NC(C)(C)C3=O)cc2c1-c1ccncc1?
pKB [1]: 5.25; pKB [2]: < 5

For CN(C)CCc1c(C(N)=O)[nH]c2ccc(CC3COC(=O)N3)cc12 (stereo unspecified), which pKB [1] is on record?
Its pKB is 4.75.

What about the pKB [2] of the same compound?
Its pKB is less than 4.5.

CN(C)CCc1c(C#N)[nH]c2ccc(CC3COC(=O)N3)cc12 (stereo unspecified) was tested. Which pKB [1] did it give?
Its pKB is 4.8.

And the pKB [2]?
Its pKB is 4.6.

CN(C)CCc1c(Br)[nH]c2ccc(CC3COC(=O)N3)cc12 (stereo unspecified) was tested. Which pKB [1] did it give?
Its pKB is 5.86.

What about the pKB [2] of the same compound?
The pKB was less than 5.

With CN(C)CCc1c(C(=O)OCc2ccccc2)[nH]c2ccc(CCN3C(=O)CNC3=O)cc12 as the compound, how does the pKB [1] read?
The pKB was 7.91.

What about the pKB [2] of the same compound?
Its pKB is 7.3.

CCOC(=O)c1[nH]c2ccc(CCN3C(=O)c4ccccc4C3=O)cc2c1CCN(C)C was tested. Which pKB [1] did it give?
Its pKB is 7.54.

What about the pKB [2] of the same compound?
The pKB was 6.26.

How did the pKB [1] turn out when CCOC(=O)c1[nH]c2ccc(CCN3C(=O)CNC3=O)cc2c1C1=CCN(C)CC1 was run?
Its pKB is 5.88.

And the pKB [2]?
Its pKB is less than 5.

Which pKB [1] does the source give for CN(C)CCc1c(C(=O)OC2CCCCC2)[nH]c2ccc(CCN3C(=O)NC(C)(C)C3=O)cc12 here?
The pKB was 5.95.

And the pKB [2]?
Its pKB is 4.77.

Which pKB [1] does the source give for COC(=O)c1[nH]c2ccc(CCN3CCOC3=O)cc2c1CCN(C)C here?
The pKB was 6.

What about the pKB [2] of the same compound?
The pKB was less than 5.

For COC(=O)c1[nH]c2ccc(CN3C(=O)NC(C)(C)C3=O)cc2c1CCN(C)C, which pKB [1] is on record?
The pKB was 6.45.

What about the pKB [2] of the same compound?
The pKB was 5.03.

For CCOC(=O)c1[nH]c2ccc(CN3C(=O)CNC3=O)cc2c1CCN(C)C, which pKB [1] is on record?
Its pKB is 5.32.

What about the pKB [2] of the same compound?
Its pKB is 5.86.

Which pKB [1] does the source give for CC(C)OC(=O)c1[nH]c2ccc(CN3C(=O)NC(C)(C)C3=O)cc2c1CCN(C)C here?
The pKB was 5.62.

And the pKB [2]?
Its pKB is 5.62.

COC(=O)c1[nH]c2ccc(CCN3C(=O)CNC3=O)cc2c1CCN(C)C was tested. Which pKB [1] did it give?
The pKB was 6.97.

What about the pKB [2] of the same compound?
Its pKB is less than 5.

Which pKB [1] does the source give for CCOC(=O)c1[nH]c2ccc(CN3C(=O)NC(C)(C)C3=O)cc2c1CCN(C)C here?
Its pKB is 6.54.

What about the pKB [2] of the same compound?
Its pKB is 5.52.

For CCOC(=O)c1[nH]c2ccc(CCC3NC(=O)N(C)C3=O)cc2c1CCN(C)C (stereo unspecified), which pKB [1] is on record?
The pKB was 7.3.

And the pKB [2]?
The pKB was 6.2.

Which results are given for CC(C)OC(=O)c1[nH]c2ccc(CCN3C(=O)NC(C)(C)C3=O)cc2c1C1=CCN(C)CC1?
pKB [1]: 6.34; pKB [2]: < 5

What does the source list for COC(=O)c1[nH]c2ccc(CCN3C(=O)CNC3=O)cc2c1-c1ccncc1?
pKB [3]: inactive; pKB [2]: < 5

With COC(=O)c1[nH]c2ccc(CN3C(=O)CNC3=O)cc2c1CCN(C)C as the compound, how does the pKB [1] read?
Its pKB is 5.41.

And the pKB [2]?
Its pKB is 5.15.

Which pKB [1] does the source give for CCOC(=O)c1[nH]c2ccc(CCN3C(=O)c4ccccc4C3=O)cc2c1C1=CCN(C)CC1 here?
Its pKB is 6.42.

And the pKB [2]?
The pKB was 5.02.

With COC(=O)c1[nH]c2ccc(CCC3COC(=O)N3)cc2c1CCN(C)C (stereo unspecified) as the compound, how does the pKB [1] read?
The pKB was 6.61.

And the pKB [2]?
The pKB was 5.88.

CN(C)CCc1c(C(=O)O)[nH]c2ccc(CCN3C(=O)CNC3=O)cc12 was tested. Which pKB [1] did it give?
Its pKB is 6.17.

And the pKB [2]?
The pKB was less than 5.

CC(C)OC(=O)c1[nH]c2ccc(CCN3C(=O)NC(C)(C)C3=O)cc2c1CCN(C)C was tested. Which pKB [1] did it give?
Its pKB is 6.82.

What about the pKB [2] of the same compound?
The pKB was 5.8.

With CCOC(=O)c1[nH]c2ccc(CCN3C(=O)CCC3=O)cc2c1CCN(C)C as the compound, how does the pKB [1] read?
Its pKB is 6.78.

What about the pKB [2] of the same compound?
The pKB was 6.3.
